Assay results: ChEMBL document CHEMBL5696442, “Discovery of type II inhibitors of TGFβ-activated kinase 1 (TAK1) and mitogen-activated protein kinase kinase kinase kinase 2 (MAP4K2)” (J Med Chem, 2015)
Active and inactive are the calls of the source. No cut-off for these calls is given here.

Columns and labels:
[1] = target: Membrane-associated tyrosine- and threonine-specific cdc2-inhibitory kinase (Homo sapiens) (UniProt Q99640); experiment: Inhibition of PKMYT1 (unknown origin) at 10 uM by Ambit Kinomescan binding assay
Sequence of Membrane-associated tyrosine- and threonine-specific cdc2-inhibitory kinase (Homo sapiens) (Q99640 whole entry): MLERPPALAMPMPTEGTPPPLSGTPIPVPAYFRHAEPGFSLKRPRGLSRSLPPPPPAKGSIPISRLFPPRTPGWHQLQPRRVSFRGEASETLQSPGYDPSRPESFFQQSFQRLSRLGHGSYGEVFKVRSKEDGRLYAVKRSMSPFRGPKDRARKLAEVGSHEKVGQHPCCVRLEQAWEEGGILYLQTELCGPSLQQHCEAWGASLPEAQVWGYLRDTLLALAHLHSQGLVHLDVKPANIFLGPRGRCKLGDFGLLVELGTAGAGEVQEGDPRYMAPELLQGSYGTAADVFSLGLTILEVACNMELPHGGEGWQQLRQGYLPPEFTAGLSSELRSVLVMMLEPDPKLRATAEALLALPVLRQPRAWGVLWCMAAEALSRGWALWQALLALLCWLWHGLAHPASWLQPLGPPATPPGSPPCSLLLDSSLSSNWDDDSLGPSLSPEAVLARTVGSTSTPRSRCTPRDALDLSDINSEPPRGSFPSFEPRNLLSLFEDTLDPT

[2] = target: Calcium/calmodulin-dependent protein kinase kinase 1 (Homo sapiens) (UniProt Q8N5S9); experiment: Inhibition of CAMKK1 (unknown origin) at 10 uM by Ambit Kinomescan binding assay
Sequence of Calcium/calmodulin-dependent protein kinase kinase 1 (Homo sapiens) (Q8N5S9 whole entry, looked up): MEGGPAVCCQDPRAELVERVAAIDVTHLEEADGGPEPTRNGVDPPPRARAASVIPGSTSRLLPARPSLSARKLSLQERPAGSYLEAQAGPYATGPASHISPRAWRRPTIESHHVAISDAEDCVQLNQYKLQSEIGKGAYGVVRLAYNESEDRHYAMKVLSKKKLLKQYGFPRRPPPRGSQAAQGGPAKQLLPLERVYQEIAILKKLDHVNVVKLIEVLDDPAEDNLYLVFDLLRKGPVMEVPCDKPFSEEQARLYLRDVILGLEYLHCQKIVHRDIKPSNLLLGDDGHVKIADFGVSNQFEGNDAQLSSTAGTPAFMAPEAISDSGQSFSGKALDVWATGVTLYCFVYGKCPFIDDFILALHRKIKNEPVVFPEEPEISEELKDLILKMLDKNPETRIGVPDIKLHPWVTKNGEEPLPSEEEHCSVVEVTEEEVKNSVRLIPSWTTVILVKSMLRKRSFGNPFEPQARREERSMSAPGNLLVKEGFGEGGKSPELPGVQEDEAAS

[3] = target: Wee1-like protein kinase (Homo sapiens) (UniProt P30291); experiment: Inhibition of WEE1 (unknown origin) at 10 uM by Ambit Kinomescan binding assay
[4] = target: 1-phosphatidylinositol 3-phosphate 5-kinase (Homo sapiens) (UniProt Q9Y2I7); experiment: Inhibition of PIP5K3 ATP labeling site in human Huh-7 cells at 1 uM by KiNativ Profiling analysis relative to control; assay type: cell-based
[5] = target: Protein kinase C theta type (Homo sapiens) (UniProt Q04759); experiment: Inhibition of PRKCQ (unknown origin) at 10 uM by Ambit Kinomescan binding assay
[6] = target: Macrophage colony-stimulating factor 1 receptor (Homo sapiens) (UniProt P07333); experiment: Inhibition of CSF1R (unknown origin) at 1 uM by Ambit Kinomescan binding assay relative to control; values are per cent of control
[7] = target: T1, Serine/threonine-protein kinase 3 (Homo sapiens) (UniProt Q13188); experiment: Inhibition of MST2 Lys1 labeling site in human A-375 cells at 0.5 uM by KiNativ Profiling analysis relative to control; assay type: cell-based
T1 sequence (whole entry): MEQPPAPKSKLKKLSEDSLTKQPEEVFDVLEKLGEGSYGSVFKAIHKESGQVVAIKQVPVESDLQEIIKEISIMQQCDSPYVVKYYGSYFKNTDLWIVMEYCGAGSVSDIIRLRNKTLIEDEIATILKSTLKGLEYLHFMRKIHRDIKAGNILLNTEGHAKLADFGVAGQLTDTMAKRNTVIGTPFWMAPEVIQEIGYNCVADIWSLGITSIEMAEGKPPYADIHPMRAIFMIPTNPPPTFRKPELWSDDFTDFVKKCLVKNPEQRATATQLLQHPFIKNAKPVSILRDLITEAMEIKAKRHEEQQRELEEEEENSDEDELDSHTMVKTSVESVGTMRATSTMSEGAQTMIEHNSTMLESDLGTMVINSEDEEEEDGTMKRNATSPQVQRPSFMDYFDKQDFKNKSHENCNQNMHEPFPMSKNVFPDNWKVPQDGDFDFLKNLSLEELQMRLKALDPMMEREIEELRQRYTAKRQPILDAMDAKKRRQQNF

[8] = target: Ribosomal protein S6 kinase alpha-1 (Homo sapiens) (UniProt Q15418); experiment: Inhibition of RSK1 domain1 Lys2 labeling site harbouring DLKPENILLDEEGHIKLTDFGLSK in human A-375 cells at 5 uM by KiNativ Profiling analysis relative to control; assay type: cell-based
Sequence of Ribosomal protein S6 kinase alpha-1 (Homo sapiens) (Q15418 whole entry, the tested form may be a part): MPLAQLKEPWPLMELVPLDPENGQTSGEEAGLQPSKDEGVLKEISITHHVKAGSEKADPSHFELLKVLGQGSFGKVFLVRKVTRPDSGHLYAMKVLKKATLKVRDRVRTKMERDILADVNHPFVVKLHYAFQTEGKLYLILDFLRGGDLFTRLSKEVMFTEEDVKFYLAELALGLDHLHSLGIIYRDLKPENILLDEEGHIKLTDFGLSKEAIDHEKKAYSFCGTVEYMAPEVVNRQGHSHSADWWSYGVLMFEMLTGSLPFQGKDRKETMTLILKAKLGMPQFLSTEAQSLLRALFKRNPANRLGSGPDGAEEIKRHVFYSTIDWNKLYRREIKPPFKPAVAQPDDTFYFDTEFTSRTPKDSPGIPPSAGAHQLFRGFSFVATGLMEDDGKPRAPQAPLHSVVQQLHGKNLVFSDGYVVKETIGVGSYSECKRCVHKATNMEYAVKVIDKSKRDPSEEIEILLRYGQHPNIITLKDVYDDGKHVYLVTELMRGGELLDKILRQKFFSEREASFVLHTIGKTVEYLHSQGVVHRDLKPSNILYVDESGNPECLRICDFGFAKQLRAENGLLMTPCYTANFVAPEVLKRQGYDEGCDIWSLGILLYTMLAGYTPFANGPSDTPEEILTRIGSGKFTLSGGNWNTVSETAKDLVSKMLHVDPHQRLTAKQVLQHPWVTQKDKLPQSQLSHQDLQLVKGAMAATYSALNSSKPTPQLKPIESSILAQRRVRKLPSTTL
Method in brief: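 Live A375 melanoma cells treated with compound at 5 or 0.5 μM, then lysed. Lysate kinases were labeled with a lysine-reactive ATP or ADP-biotin probe. Inhibition was read as protection of labeling sites from the probe.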

[9] = target: Tyrosine-protein kinase JAK2 (Homo sapiens) (UniProt O60674); experiment: Inhibition of JAK2 JH1catalytic domain (unknown origin) at 1 uM by Ambit Kinomescan binding assay relative to control
Sequence of Tyrosine-protein kinase JAK2 (Homo sapiens) (O60674 whole entry, the tested form may be a part): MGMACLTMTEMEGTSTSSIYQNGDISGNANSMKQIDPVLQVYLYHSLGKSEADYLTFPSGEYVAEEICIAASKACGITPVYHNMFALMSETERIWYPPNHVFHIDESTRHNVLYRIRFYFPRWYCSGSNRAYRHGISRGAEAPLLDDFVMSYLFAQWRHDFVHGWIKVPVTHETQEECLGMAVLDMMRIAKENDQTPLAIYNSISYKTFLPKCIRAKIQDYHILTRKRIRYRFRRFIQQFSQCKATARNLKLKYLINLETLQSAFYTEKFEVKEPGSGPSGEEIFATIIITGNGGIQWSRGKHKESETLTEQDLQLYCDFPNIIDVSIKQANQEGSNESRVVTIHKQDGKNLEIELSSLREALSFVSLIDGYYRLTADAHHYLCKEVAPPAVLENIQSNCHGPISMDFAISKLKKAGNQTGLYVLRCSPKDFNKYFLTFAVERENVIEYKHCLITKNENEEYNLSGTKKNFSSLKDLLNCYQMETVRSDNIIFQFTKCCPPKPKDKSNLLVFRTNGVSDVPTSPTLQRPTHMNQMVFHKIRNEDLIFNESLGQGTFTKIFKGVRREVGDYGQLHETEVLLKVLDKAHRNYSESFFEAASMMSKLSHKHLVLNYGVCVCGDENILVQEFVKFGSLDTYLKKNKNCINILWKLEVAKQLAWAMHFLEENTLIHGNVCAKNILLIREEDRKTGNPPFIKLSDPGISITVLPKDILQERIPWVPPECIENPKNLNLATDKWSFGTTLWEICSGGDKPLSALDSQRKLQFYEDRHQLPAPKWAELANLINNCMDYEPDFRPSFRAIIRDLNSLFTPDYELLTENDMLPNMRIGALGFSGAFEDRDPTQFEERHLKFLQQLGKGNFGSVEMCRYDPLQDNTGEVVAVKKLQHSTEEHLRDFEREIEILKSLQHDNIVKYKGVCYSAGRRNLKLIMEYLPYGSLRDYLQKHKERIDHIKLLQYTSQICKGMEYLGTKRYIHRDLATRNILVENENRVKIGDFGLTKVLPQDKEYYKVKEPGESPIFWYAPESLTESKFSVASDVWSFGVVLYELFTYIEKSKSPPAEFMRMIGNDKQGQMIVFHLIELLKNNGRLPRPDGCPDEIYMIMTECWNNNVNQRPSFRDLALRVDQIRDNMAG

[10] = target: Receptor tyrosine-protein kinase erbB-3 (Homo sapiens) (UniProt P21860); experiment: Inhibition of HER3/ErbB3 ACT labeling site in human A-375 cells at 5 uM by KiNativ Profiling analysis relative to control; assay type: cell-based
Sequence of Receptor tyrosine-protein kinase erbB-3 (Homo sapiens) (P21860 whole entry): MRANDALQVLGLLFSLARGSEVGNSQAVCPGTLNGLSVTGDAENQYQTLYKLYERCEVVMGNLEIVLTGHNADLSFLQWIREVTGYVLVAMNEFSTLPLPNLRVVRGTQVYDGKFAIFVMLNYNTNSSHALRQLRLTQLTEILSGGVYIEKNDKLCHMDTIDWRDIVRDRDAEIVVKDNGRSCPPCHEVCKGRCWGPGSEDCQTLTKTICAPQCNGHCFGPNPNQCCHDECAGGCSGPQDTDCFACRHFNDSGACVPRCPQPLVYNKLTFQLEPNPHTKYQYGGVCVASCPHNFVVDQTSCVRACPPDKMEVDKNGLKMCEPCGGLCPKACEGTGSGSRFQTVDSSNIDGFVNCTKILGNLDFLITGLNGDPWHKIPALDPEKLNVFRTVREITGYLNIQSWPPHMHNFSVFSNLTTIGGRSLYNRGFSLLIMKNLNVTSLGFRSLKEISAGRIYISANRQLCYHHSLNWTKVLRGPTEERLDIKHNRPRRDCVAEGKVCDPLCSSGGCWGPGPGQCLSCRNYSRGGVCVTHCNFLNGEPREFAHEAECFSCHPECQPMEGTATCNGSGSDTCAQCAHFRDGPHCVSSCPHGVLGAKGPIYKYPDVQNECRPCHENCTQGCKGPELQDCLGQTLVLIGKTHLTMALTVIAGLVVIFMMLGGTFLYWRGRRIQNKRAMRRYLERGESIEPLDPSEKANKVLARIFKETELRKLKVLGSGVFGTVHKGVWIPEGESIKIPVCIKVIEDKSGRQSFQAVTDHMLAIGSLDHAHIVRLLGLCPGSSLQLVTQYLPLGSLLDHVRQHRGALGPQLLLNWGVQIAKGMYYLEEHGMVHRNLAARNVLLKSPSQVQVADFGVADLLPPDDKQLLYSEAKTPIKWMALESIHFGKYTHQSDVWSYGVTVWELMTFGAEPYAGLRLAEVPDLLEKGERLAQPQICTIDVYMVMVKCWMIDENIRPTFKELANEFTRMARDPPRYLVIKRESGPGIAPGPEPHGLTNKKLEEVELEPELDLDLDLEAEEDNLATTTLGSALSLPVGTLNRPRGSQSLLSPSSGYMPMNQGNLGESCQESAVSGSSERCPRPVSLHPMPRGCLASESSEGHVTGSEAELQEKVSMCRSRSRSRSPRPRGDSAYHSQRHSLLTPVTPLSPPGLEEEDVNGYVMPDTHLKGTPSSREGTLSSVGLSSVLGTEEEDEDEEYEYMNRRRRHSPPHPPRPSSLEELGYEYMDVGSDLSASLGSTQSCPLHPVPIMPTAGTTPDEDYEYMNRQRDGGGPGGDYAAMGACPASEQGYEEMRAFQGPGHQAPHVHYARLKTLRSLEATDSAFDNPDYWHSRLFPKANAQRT

[11] = target: Cyclin-dependent kinase 2 (Homo sapiens) (UniProt P24941); experiment: Inhibition of CDK2 Lys2 labeling site harbouring VLHRDLKPQNLLINTEGAIK in human Huh-7 cells at 1 uM by KiNativ Profiling analysis relative to control; assay type: cell-based
[12] = target: T2, Aurora kinase C (Homo sapiens) (UniProt Q9UQB9); experiment: Inhibition of AurC ATP labeling site in human Huh-7 cell lysate at 1 uM by KiNativ Profiling analysis relative to control; assay type: subcellular
T2 sequence (whole entry): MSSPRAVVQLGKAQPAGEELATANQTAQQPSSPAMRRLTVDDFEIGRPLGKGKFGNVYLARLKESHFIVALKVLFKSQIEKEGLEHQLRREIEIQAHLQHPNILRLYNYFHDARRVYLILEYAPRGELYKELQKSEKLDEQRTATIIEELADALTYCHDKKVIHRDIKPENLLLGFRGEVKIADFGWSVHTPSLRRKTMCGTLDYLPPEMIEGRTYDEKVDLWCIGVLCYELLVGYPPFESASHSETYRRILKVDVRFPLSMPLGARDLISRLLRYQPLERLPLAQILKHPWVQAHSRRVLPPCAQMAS

[13] = target: Serine/threonine-protein kinase MARK2 (Homo sapiens) (UniProt Q7KZI7); experiment: Inhibition of MARK2 Lys2 labeling site harbouring DLKAENLLLDADMNIK in human Huh-7 cell lysate at 1 uM by KiNativ Profiling analysis relative to control; assay type: subcellular
[14] = target: T3, Serine/threonine-protein kinase tousled-like 1 (Homo sapiens) (UniProt Q9UKI8); experiment: Inhibition of TLK1 Lys2 labeling site in human Huh-7 cell lysate at 1 uM by KiNativ Profiling analysis relative to control; assay type: subcellular
T3 sequence (whole entry): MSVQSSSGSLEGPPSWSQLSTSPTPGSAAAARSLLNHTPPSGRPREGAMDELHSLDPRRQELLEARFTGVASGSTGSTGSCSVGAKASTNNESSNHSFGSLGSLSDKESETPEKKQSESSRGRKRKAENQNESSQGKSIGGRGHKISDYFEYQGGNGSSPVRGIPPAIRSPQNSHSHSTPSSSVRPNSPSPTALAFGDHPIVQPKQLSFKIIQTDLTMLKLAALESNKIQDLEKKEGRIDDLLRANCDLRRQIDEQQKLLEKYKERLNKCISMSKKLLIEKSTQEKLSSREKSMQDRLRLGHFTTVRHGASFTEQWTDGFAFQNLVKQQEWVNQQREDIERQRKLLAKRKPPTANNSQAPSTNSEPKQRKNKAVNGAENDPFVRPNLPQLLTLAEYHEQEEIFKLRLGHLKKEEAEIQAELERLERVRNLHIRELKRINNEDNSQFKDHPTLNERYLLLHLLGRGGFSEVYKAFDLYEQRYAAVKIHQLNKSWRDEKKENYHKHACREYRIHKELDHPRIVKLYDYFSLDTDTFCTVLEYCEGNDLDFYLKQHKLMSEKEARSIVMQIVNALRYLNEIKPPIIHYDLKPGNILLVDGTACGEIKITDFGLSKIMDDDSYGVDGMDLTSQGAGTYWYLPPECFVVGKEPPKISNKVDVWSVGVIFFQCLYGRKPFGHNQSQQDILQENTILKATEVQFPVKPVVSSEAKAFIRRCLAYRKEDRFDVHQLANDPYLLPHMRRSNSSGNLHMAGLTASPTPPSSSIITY

[15] = target: Calcium/calmodulin-dependent protein kinase type II subunit delta (Homo sapiens) (UniProt Q13557); experiment: Inhibition of CaMK2d Lys1 labeling site harbouring IPTGQEYAAKIINTK in human Huh-7 cell lysate at 1 uM by KiNativ Profiling analysis relative to control; assay type: subcellular
Sequence of Calcium/calmodulin-dependent protein kinase type II subunit delta (Homo sapiens) (Q13557 whole entry): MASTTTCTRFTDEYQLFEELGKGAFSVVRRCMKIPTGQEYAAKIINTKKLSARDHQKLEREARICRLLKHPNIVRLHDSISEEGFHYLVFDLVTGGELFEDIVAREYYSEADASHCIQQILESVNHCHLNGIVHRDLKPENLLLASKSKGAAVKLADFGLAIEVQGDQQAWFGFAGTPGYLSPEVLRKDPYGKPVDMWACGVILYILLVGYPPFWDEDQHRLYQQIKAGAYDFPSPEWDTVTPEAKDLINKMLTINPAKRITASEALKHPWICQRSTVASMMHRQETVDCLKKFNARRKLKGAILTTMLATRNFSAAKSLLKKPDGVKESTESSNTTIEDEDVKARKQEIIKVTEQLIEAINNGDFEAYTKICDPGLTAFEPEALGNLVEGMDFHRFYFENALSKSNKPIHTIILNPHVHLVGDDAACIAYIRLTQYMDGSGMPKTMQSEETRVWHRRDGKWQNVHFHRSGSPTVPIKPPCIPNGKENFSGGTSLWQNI

CCN1CCN(Cc2ccc(NC(=O)c3ccc(C)c(Oc4ccnc5[nH]ccc45)c3)cc2C(F)(F)F)CC1
inhibition [1]: inactive | inhibition [2]: inactive | inhibition [3]: inactive | inhibition [4]: -3.1% | inhibition [5]: inactive

CCN1CCN(Cc2ccc(NC(=O)c3ccc(C)c(/C=C/c4cnc5[nH]ccc5c4OC)c3)cc2C(F)(F)F)CC1
residual activity [6]: 0.75% | inhibition [7]: 8.2% | inhibition [8]: -4.9% | inhibition [9]: 32% | inhibition [10]: -3.7%

CNc1cc(Oc2cc(C(=O)Nc3cc(N4CCN(C)CC4)cc(C(F)(F)F)c3)ccc2C)ncn1
inhibition [11]: 29.3% | inhibition [12]: 2.5% | inhibition [13]: -4.1% | inhibition [14]: 1% | inhibition [15]: 1.4%
